Data reported in paper PMC2659725 (Archives of biochemistry and biophysics, 2009).
“Also recorded” adds a separate entry of the source. Read-outs that look alike come from different tables or passages of the source. Blank lines part the entries; values can stand above or below the molecule they belong to.

Columns and labels:
tubulin [1] = biological target: tubulin (Bos taurus, UniProt P81947+Q6B856); assay type: biochemical, bovine; details: for Effect on paclitaxel-induced tubulin assembly: 30 μM tubulin, 30 μM paclitaxel
microtubules = microtubules (Bos taurus, UniProt P81947+Q6B856); assay: Lengths of paclitaxel-induced microtubules by electron microscopy; assay type: biochemical, bovine; details: for Mean microtubule length ± SD, Average / Mean microtubule length ± SD, Experiment I / Mean microtubule length ± SD, Experiment II: paclitaxel-induced microtubules
Outline: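 Paclitaxel-induced polymers were formed with GDP at the stated levels and monitored turbidimetrically. Samples were placed on carbon-coated formvar copper grids and stained with 1% uranyl acetate. Lengths were measured from EM negatives.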

[2] = tested on: taxoid site of microtubules; assay: Displacement of a fluorescent taxoid analog from microtubules; assay type: binding; details: fluorescence anisotropy; personal communication, Dr. Fernando Díaz
tubulin E-site = details: read-out: Kd for GDP binding to the E-site; cited from earlier work
[3] = tested on: subtilisin-treated tubulin; assay: Paclitaxel-induced assembly of subtilisin-treated tubulin; assay type: biochemical, bovine; details: same tubulin concentration (10 μM)
tubulin with MAPs = tubulin with MAPs (Bos taurus, UniProt P81947+Q6B856); assay: Paclitaxel-induced tubulin assembly with heat-treated MAPs; assay type: biochemical, bovine
tubulin [4] = details: paclitaxel, 37 °C, cited from earlier work
tubulin [5] = assay: Critical concentration of tubulin for paclitaxel-induced assembly; assay type: biochemical, bovine; details: 10 μM paclitaxel
Outline: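 Bovine brain tubulin, MAP-free, carrying E-site GDP and N-site GTP, with no exogenous GTP or Mg2+. Assay buffer 0.1 M Mes (pH 6.9) with 10 μM paclitaxel, plus heat-treated MAPs or MAPs with GTP where indicated. Components mixed at 0 °C, held 2 min, jumped to 30 °C and followed about 30 min. Turbidity read at 350 nm.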

Sequence of tubulin (Bos taurus, UniProt P81947+Q6B856) (P81947 whole entry): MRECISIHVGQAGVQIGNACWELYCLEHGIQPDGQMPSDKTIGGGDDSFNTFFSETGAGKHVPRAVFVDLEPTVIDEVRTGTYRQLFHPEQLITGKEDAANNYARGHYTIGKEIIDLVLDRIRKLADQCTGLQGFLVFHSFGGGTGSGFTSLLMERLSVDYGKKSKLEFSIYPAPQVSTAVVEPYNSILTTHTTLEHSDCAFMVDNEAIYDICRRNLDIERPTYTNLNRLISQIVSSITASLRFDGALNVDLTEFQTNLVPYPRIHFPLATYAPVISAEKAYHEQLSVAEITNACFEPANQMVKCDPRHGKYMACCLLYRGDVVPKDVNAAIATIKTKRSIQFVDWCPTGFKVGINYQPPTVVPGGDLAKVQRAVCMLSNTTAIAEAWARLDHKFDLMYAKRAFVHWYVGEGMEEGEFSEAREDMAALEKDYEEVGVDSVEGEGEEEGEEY
Sequence of tubulin (Bos taurus, UniProt P81947+Q6B856) (Q6B856 whole entry): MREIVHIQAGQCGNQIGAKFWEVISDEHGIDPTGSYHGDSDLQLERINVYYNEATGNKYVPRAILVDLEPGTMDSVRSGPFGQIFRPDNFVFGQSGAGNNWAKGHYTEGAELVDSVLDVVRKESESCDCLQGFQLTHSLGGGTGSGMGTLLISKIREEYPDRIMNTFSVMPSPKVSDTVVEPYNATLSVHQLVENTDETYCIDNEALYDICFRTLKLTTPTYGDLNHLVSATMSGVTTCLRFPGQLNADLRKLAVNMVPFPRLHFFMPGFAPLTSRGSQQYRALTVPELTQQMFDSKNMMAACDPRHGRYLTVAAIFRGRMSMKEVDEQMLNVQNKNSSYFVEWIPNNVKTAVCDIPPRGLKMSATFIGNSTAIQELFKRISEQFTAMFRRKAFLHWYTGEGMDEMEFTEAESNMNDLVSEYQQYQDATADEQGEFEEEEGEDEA
Sequence of microtubules (P81947 whole entry): as the sequence (P81947 whole entry) above
Sequence of microtubules (Q6B856 whole entry): as the sequence (Q6B856 whole entry) above
Sequence of tubulin with MAPs (P81947 whole entry): as the sequence (P81947 whole entry) above
Sequence of tubulin with MAPs (Q6B856 whole entry): as the sequence (Q6B856 whole entry) above

Effect on paclitaxel-induced tubulin assembly (tubulin [1]; no exogenous GTP): had any inhibitory effect, nor did
SMILES: Nc1ncnc2c1ncn2[C@@H]1O[C@H](COP(=O)(O)OP(=O)(O)O)[C@@H](O)[C@H]1O [ADP]

SMILES: Nc1ncnc2c1ncn2[C@@H]1O[C@H](COP(=O)(O)OP(=O)(O)OP(=O)(O)O)[C@@H](O)[C@H]1O [ATP]
Effect on paclitaxel-induced tubulin assembly (tubulin [1]; no exogenous GTP): weak inhibitory effect; also recorded: extensive inhibition; also recorded: inhibited

Effect on paclitaxel-induced tubulin assembly (tubulin [1]; no exogenous GTP): had any inhibitory effect, nor did
SMILES: Nc1ccn([C@@H]2O[C@H](COP(=O)(O)OP(=O)(O)O)[C@@H](O)[C@H]2O)c(=O)n1 [CDP]

Effect on paclitaxel-induced tubulin assembly (tubulin [1]; no exogenous GTP): Still weaker effects
SMILES: Nc1ccn([C@@H]2O[C@H](COP(=O)(O)OP(=O)(O)OP(=O)(O)O)[C@@H](O)[C@H]2O)c(=O)n1 [CTP]

Effect on paclitaxel-induced tubulin assembly (tubulin [1]; 5 μM GDP): significant inhibitory effect
Effect on paclitaxel-induced tubulin assembly (tubulin [1]; 100 μM GDP): almost totally eliminated
Increase of the IC50 when 2 mM MgCl2 was added (tubulin [1]; 57 vs 15 μM): ~4 fold
Mean microtubule length ± SD, Average (microtubules; 5 μM GDP): 2.8 ± 2.1 μm
Mean microtubule length ± SD, Experiment I (microtubules; 5 μM GDP): 3.7 ± 2.2 μm
Mean microtubule length ± SD, Experiment II (microtubules; 5 μM GDP): 2.1 ± 1.5 μm
Mean microtubule length ± SD, Average (microtubules; 10 μM GDP): 2.8 ± 2.1 μm
Mean microtubule length ± SD, Experiment I (microtubules; 10 μM GDP): 3.5 ± 2.3 μm
Mean microtubule length ± SD, Experiment II (microtubules; 10 μM GDP): 2.2 ± 1.6 μm
Mean microtubule length ± SD, Average (microtubules; 50 μM GDP): 2.7 ± 2.4 μm
Mean microtubule length ± SD, Experiment I (microtubules; 50 μM GDP): 4.5 ± 3.2 μm
Mean microtubule length ± SD, Experiment II (microtubules; 50 μM GDP): 2.0 ± 1.5 μm
Change in average microtubule length (microtubules; whatever the GDP concentration (5-50 μM)): essentially no change
IC50 with subtilisin-treated tubulin lower than value obtained with MAPs [3]: about 40%
SMILES: Nc1nc2c(ncn2[C@@H]2O[C@H](COP(=O)(O)OP(=O)(O)O)[C@@H](O)[C@H]2O)c(=O)[nH]1 [GDP]
Displacement of fluorescent taxoid analog from microtubules [2]: unable to displace the fluorescent taxoid
Kd (tubulin E-site): 0.02 to 0.06 µM

Effect on paclitaxel-induced tubulin assembly (tubulin [1]; no exogenous GTP): enhancing assembly
SMILES: Nc1nc2c(ncn2[C@@H]2O[C@H](COP(=O)(O)OP(=O)(O)OP(=O)(O)O)[C@@H](O)[C@H]2O)c(=O)[nH]1 [GTP]

Effect on paclitaxel-induced tubulin assembly (tubulin [1]; no exogenous GTP): had any inhibitory effect, nor did
SMILES: O=c1[nH]cnc2c1ncn2[C@@H]1O[C@H](COP(=O)(O)OP(=O)(O)O)[C@@H](O)[C@H]1O [IDP]

Effect on paclitaxel-induced tubulin assembly (tubulin [1]; no exogenous GTP): stimulatory
SMILES: O=c1[nH]cnc2c1ncn2[C@@H]1O[C@H](COP(=O)(O)OP(=O)(O)OP(=O)(O)O)[C@@H](O)[C@H]1O [ITP]

Effect on paclitaxel-induced tubulin assembly (tubulin [1]; no exogenous GTP): had any inhibitory effect, nor did
SMILES: O=c1ccn([C@@H]2O[C@H](COP(=O)(O)OP(=O)(O)O)[C@@H](O)[C@H]2O)c(=O)[nH]1 [UDP]

Effect on paclitaxel-induced tubulin assembly (tubulin [1]; no exogenous GTP): stimulatory
SMILES: O=c1ccn([C@@H]2O[C@H](COP(=O)(O)OP(=O)(O)OP(=O)(O)O)[C@@H](O)[C@H]2O)c(=O)[nH]1 [UTP]

Effect on paclitaxel-induced tubulin assembly (tubulin [1]; no exogenous GTP): stimulatory
SMILES: O=c1[nH]c(=O)c2ncn([C@@H]3O[C@H](COP(=O)(O)OP(=O)(O)OP(=O)(O)O)[C@@H](O)[C@H]3O)c2[nH]1 [XTP]

SMILES: COc1cc2cc(c1Cl)N(C)C(=O)C[C@H](OC(=O)[C@H](C)N(C)C(C)=O)[C@]1(C)O[C@H]1[C@H](C)[C@@H]1C[C@@](O)(NC(=O)O1)[C@H](OC)/C=C/C=C(\C)C2 [maytansine]
IC50 (tubulin [1]): < 5 µM
IC50 (tubulin with MAPs): < 5 µM

Extent of tubulin assembly (tubulin [1]; tubulin and paclitaxel both at 10 μM, no GTP, no MAPs): negligible assembly
SMILES: CC(=O)O[C@H]1C(=O)[C@@]2(C)[C@H]([C@H](OC(=O)c3ccccc3)[C@]3(O)C[C@H](OC(=O)[C@H](O)[C@@H](NC(=O)c4ccccc4)c4ccccc4)C(C)=C1C3(C)C)[C@]1(OC(C)=O)CO[C@@H]1C[C@@H]2O [paclitaxel, Paclitaxel]
Critical concentration of tubulin (tubulin [4]; no GTP, no MAPs, obtained previously): 22 to 28 µM
Critical concentration of tubulin (tubulin [4]; with MAPs, different protein preparations): 2 to 5 µM
Reduction in critical concentration by subtilisin treatment (tubulin [5]; 15 μM to 1.6 μM): ~10 fold
Critical concentration of tubulin (tubulin [5]; 30 °C, MAPs alone added): about 3.5 μM
Critical concentration of tubulin (tubulin [5]; both MAPs and GTP added): less than 1 μM
Critical concentration of subtilisin-treated tubulin (tubulin [5]; subtilisin-treated tubulin): 1.6 µM

SMILES: COc1cc([C@@H]2c3cc4c(cc3[C@H](O)[C@H]3COC(=O)[C@H]23)OCO4)cc(OC)c1OC [podophyllotoxin, Podophyllotoxin]
IC50 (tubulin with MAPs): < 5 µM
